According to ChEMBL document CHEMBL1135528, “Monocyclic human tachykinin NK-2 receptor antagonists as evolution of a potent bicyclic antagonist: QSAR and site-directed mutagenesis studies” (J Med Chem, 2002):
Numbering of substitutions follows the chain as printed. One block for each molecule: values may come before it. Activity calls are given as the source filed them. No cut-off for these calls is given here. *1 amine or outer side, *2 acyl side, *3 side chain or, on linkers, in order; H or OH if unused. Where a SMILES comes first, the peptide text is derived from it. Bridges are numbered along the chain shown (N, C = ends). [ ]: non-standard residue; d: D form. Suc = O=C(CCC(=O)[*:2])[*:1]; Dap = NC[C@H](N)C(=O)O

Columns and labels:
Substance-K receptor = target: T1, Substance-K receptor (Homo sapiens, UniProt P21452); test: Inhibitory affinity constant (pKi) against tachykinin receptor 2 (NK-2R) using heterologous competition experiments
T1 sequence (P21452 whole entry): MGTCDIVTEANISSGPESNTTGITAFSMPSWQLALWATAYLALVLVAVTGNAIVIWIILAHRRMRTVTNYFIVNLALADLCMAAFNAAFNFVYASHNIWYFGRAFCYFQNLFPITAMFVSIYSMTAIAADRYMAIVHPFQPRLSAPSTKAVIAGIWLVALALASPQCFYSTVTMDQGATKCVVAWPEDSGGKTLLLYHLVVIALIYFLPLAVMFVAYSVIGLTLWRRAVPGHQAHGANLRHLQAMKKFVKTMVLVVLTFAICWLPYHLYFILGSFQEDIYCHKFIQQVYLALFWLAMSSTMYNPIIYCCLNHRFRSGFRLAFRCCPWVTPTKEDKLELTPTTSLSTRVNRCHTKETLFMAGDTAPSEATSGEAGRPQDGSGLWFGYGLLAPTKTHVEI
How it was run: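 Buffer was 50 mM Tris-HCl pH 7.4. Competitors ranged 0.3 pM–10 μM. Filter-bound radioactivity was counted, and pKi was obtained by fitting competition curves. Mean ± sem of duplicate experiments.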

[1] = tested on: Substance-K receptor (Homo sapiens), P21452 [I202F]
[2] = tested on: Substance-K receptor (Homo sapiens), P21452 [N110A]
[3] = tested on: Substance-K receptor (Homo sapiens), P21452 [Y269F]
[4] = tested on: Substance-K receptor (Homo sapiens), P21452 [H198A]
[5] = tested on: T2, Substance-K receptor (Homo sapiens), P21452 [W263A]
T2 sequence (whole entry): T1 sequence (P21452 whole entry) with W263A

[6] = tested on: Substance-K receptor (Homo sapiens), P21452 [Y289T]
[7] = tested on: Substance-K receptor (Homo sapiens), P21452 [Y206F]
[8] = tested on: Substance-K receptor (Homo sapiens), P21452 [F112A]
[9] = tested on: T3, Substance-K receptor (Homo sapiens), P21452 [Y266F]
T3 sequence (whole entry): T1 sequence (P21452 whole entry) with Y266F

[10] = tested on: T4, Substance-K receptor (Homo sapiens), P21452 [C167A]
T4 sequence (whole entry): T1 sequence (P21452 whole entry) with C167A

[11] = tested on: Substance-K receptor (Homo sapiens), P21452 [Y269A]
[12] = tested on: T5, Substance-K receptor (Homo sapiens), P21452 [S170A]
T5 sequence (whole entry): T1 sequence (P21452 whole entry) with S170A

[13] = tested on: Substance-K receptor (Homo sapiens), P21452 [Y169A]
[14] = tested on: Substance-K receptor (Homo sapiens), P21452 [T171A]
[15] = tested on: Substance-K receptor (Homo sapiens), P21452 [F293A]
[16] = tested on: Substance-K receptor (Homo sapiens), P21452 [Q166A]
[17] = tested on: Substance-K receptor (Homo sapiens), P21452 [Y289F]
[18] = tested on: Substance-K receptor (Homo sapiens), P21452 [Y107A]
Sequence of Substance-K receptor (Homo sapiens), P21452 [Y107A] (P21452 whole entry Y107A): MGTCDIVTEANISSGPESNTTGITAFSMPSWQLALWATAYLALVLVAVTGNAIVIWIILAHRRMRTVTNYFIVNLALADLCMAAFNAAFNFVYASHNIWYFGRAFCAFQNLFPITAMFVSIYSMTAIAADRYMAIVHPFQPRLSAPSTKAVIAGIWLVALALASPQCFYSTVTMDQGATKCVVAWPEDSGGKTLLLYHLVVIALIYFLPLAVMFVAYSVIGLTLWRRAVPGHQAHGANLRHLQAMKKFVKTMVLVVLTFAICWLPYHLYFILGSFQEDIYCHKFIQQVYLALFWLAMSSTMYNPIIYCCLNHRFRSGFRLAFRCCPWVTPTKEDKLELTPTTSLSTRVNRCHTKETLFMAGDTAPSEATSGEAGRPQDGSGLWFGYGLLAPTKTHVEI

Sequence of Substance-K receptor (Homo sapiens), P21452 [Y289F] (P21452 whole entry Y289F): as the sequence (P21452 whole entry Y107A) above, with A107Y, Y289F counted along it
Sequence of Substance-K receptor (Homo sapiens), P21452 [Q166A] (P21452 whole entry Q166A): as the sequence (P21452 whole entry Y107A) above, with A107Y, Q166A counted along it
Sequence of Substance-K receptor (Homo sapiens), P21452 [Y269A] (P21452 whole entry Y269A): as the sequence (P21452 whole entry Y107A) above, with A107Y, Y269A counted along it
Sequence of Substance-K receptor (Homo sapiens), P21452 [H198A] (P21452 whole entry H198A): as the sequence (P21452 whole entry Y107A) above, with A107Y, H198A counted along it
Sequence of Substance-K receptor (Homo sapiens), P21452 [F112A] (P21452 whole entry F112A): as the sequence (P21452 whole entry Y107A) above, with A107Y, F112A counted along it
Sequence of Substance-K receptor (Homo sapiens), P21452 [I202F] (P21452 whole entry I202F): as the sequence (P21452 whole entry Y107A) above, with A107Y, I202F counted along it
Sequence of Substance-K receptor (Homo sapiens), P21452 [F293A] (P21452 whole entry F293A): as the sequence (P21452 whole entry Y107A) above, with A107Y, F293A counted along it
Sequence of Substance-K receptor (Homo sapiens), P21452 [Y289T] (P21452 whole entry Y289T): as the sequence (P21452 whole entry Y107A) above, with A107Y, Y289T counted along it
Sequence of Substance-K receptor (Homo sapiens), P21452 [Y269F] (P21452 whole entry Y269F): as the sequence (P21452 whole entry Y107A) above, with A107Y, Y269F counted along it
Sequence of Substance-K receptor (Homo sapiens), P21452 [N110A] (P21452 whole entry N110A): as the sequence (P21452 whole entry Y107A) above, with A107Y, N110A counted along it
Sequence of Substance-K receptor (Homo sapiens), P21452 [Y206F] (P21452 whole entry Y206F): as the sequence (P21452 whole entry Y107A) above, with A107Y, Y206F counted along it
Sequence of Substance-K receptor (Homo sapiens), P21452 [T171A] (P21452 whole entry T171A): as the sequence (P21452 whole entry Y107A) above, with A107Y, T171A counted along it
Sequence of Substance-K receptor (Homo sapiens), P21452 [Y169A] (P21452 whole entry Y169A): as the sequence (P21452 whole entry Y107A) above, with A107Y, Y169A counted along it

Ki (Substance-K receptor): 0.316 nM
SMILES: O=C1C[C@@H](NC(=O)CN2CCOCC2)C(=O)NC[C@@H](Cc2ccccc2)NC(=O)[C@H](Cc2ccccc2)NC(=O)[C@H](Cc2c[nH]c3ccccc23)N1

Ki (Substance-K receptor): 316 nM
SMILES: O=C1CCCNC(=O)[C@@H](Cc2ccccc2)NC(=O)[C@H](Cc2ccccc2)NC(=O)[C@H](Cc2c[nH]c3ccccc23)N1

Ki (Substance-K receptor): 1.58 nM
SMILES: O=C1C[C@H](NCc2nn[nH]n2)C(=O)NC[C@@H](Cc2ccccc2)NC(=O)[C@H](Cc2ccccc2)NC(=O)[C@H](Cc2c[nH]c3ccccc23)N1

Ki (Substance-K receptor): 7.94 nM
SMILES: NCCCC(=O)N[C@H]1CC(=O)N[C@@H](Cc2c[nH]c3ccccc23)C(=O)N[C@@H](Cc2ccccc2)C(=O)N[C@H](Cc2ccccc2)CNC1=O

Ki (Substance-K receptor): 3.16 nM
SMILES: O=C1CCC(=O)N[C@@H](Cc2c[nH]c3ccccc23)C(=O)N[C@@H](Cc2ccccc2)C(=O)N[C@H](Cc2c[nH]c3ccccc23)CN1

Ki (Substance-K receptor): 3980 nM
SMILES: NC(=O)[C@@H]1CNC(=O)CCC(=O)N[C@@H](Cc2c[nH]c3ccccc23)C(=O)N[C@@H](Cc2ccccc2)C(=O)N1 (Trp-Phe-[Dap]-NH2; linker N-3 via Suc)

KD/Ki [1]: 2.1 nM | UB [2]: inactive | KD/Ki [3]: 5.3 nM | UB [4]: inactive | UB [5]: inactive | UB [6]: inactive | KD/Ki [7]: 5.9 nM | KD/Ki [8]: 10.7 nM | KD/Ki [9]: 2.8 nM | UB [10]: inactive | UB [11]: inactive | KD/Ki [12]: 1.9 nM | UB [13]: inactive | KD/Ki [14]: 5.9 nM | KD/Ki [15]: 40 nM | KD/Ki [16]: 6.6 nM | KD/Ki [17]: 2 nM | KD/Ki [18]: 0.5 nM
SMILES: CSCC[C@H](NC(=O)[C@H](CC(C)C)NC(=O)CNC(=O)[C@@H](NC(=O)[C@H](Cc1ccccc1)NC(=O)[C@H](CO)NC(=O)[C@H](CC(=O)O)NC(=O)[C@@H](NC(=O)[C@H](CCCCN)NC(=O)[C@@H](N)Cc1c[nH]cn1)[C@@H](C)O)C(C)C)C(N)=O

Ki (Substance-K receptor): 12.6 nM
SMILES: O=C(O)CCC(=O)N[C@H]1CC(=O)N[C@@H](Cc2c[nH]c3ccccc23)C(=O)N[C@@H](Cc2ccccc2)C(=O)N[C@H](Cc2ccccc2)CNC1=O

Ki (Substance-K receptor): 3.98 nM
SMILES: N=C(N)NCC(=O)N[C@H]1CC(=O)N[C@@H](Cc2c[nH]c3ccccc23)C(=O)N[C@@H](Cc2ccccc2)C(=O)N[C@H](Cc2ccccc2)CNC1=O

Ki (Substance-K receptor): 3.16 nM
SMILES: N[C@H]1CC(=O)NC[C@@H](Cc2ccccc2)NC(=O)[C@H](Cc2ccccc2)NC(=O)[C@H](Cc2c[nH]c3ccccc23)NC1=O

Ki (Substance-K receptor): 3.16 nM
SMILES: N[C@H]1CC(=O)N[C@@H](Cc2c[nH]c3ccccc23)C(=O)N[C@@H](Cc2ccccc2)C(=O)N[C@H](Cc2ccccc2)CNC1=O

Ki (Substance-K receptor): 0.398 nM
SMILES: O=C1C[C@@H](NC(=O)CN2CCC(N3CCCCC3)CC2)C(=O)NC[C@H](Cc2ccccc2)NC(=O)[C@H](Cc2ccccc2)NC(=O)[C@H](Cc2c[nH]c3ccccc23)N1

Ki (Substance-K receptor): 0.158 nM
SMILES: O=C1C[C@@H](N2CCOCC2)C(=O)NC[C@@H](Cc2ccccc2)NC(=O)[C@H](Cc2ccccc2)NC(=O)[C@H](Cc2c[nH]c3ccccc23)N1

Ki (Substance-K receptor): 316 nM
SMILES: C=CCOC(=O)[C@@H]1CC(=O)N[C@@H](Cc2c[nH]c3ccccc23)C(=O)N[C@@H](Cc2ccccc2)C(=O)N[C@H](Cc2ccc(Cl)c(Cl)c2)C(=O)N1

Ki (Substance-K receptor): 5.01 nM
SMILES: O=C(N[C@H]1CCCCN(Cc2ccccc2)C(=O)[C@H](Cc2ccccc2)NC(=O)[C@H](Cc2c[nH]c3ccccc23)NC1=O)OCc1ccccc1

Ki (Substance-K receptor): 0.794 nM
SMILES: O=C1C[C@H](N2CCOCC2)C(=O)NC[C@@H](Cc2ccccc2)NC(=O)[C@H](Cc2ccccc2)NC(=O)[C@H](Cc2c[nH]c3ccccc23)N1

Ki (Substance-K receptor): 398 nM
SMILES: O=C1C[C@@H](C(=O)O)NC(=O)[C@@H](Cc2ccc(Cl)c(Cl)c2)NC(=O)[C@H](Cc2ccccc2)NC(=O)[C@H](Cc2c[nH]c3ccccc23)N1

Ki (Substance-K receptor): 6.31 nM
SMILES: O=C1C[C@H](NC(=O)[C@]2(O)C[C@@H](O)[C@@H](O)[C@H](O)C2)C(=O)NC[C@@H](Cc2ccccc2)NC(=O)[C@H](Cc2ccccc2)NC(=O)[C@H](Cc2c[nH]c3ccccc23)N1
